What was measured:
Phosphotransferase = target: T1, Phosphotransferase (Trypanosoma cruzi, UniProt Q8ST54); assay: Inhibitory activity against Trypanosoma cruzi hexokinase
T1 sequence (Q8ST54 whole entry): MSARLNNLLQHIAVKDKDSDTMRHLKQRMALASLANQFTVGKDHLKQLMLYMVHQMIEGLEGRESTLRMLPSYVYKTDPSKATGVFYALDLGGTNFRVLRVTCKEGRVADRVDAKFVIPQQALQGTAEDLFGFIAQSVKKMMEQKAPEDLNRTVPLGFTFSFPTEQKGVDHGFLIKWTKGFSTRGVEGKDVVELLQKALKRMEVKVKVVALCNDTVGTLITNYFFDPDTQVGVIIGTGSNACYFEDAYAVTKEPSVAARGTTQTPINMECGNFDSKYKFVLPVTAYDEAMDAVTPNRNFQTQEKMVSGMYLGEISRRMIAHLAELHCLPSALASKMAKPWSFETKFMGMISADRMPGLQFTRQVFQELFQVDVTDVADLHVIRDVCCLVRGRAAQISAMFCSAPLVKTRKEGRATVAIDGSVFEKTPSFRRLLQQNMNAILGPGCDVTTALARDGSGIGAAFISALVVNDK
Method in brief: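 Native glycosomal T. cruzi hexokinase, purified by a previously described procedure. Activity was followed as NADPH formation at 340 nm, coupled to D-glucose-6-phosphate dehydrogenase. Inhibition was reported as IC50.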

[1] = target: farnesyl pyrophosphate synthase (Leishmania major); assay: Inhibitory activity against FPPS in Leishmania major

O=P(O)(O)C(CN[C@@H](CO)c1ccccc1)P(=O)(O)O
IC50 (Phosphotransferase): > 300 µM

O=P(O)(O)C(Cc1cccc(-c2ccccc2)c1)S(=O)(=O)O (stereo not given) [2-biphenyl-3-yl-1-phosphono-ethanesulfonic acid]
IC50 [1]: 11 µM

C[C@H](NC(P(=O)(O)O)P(=O)(O)O)c1cccc2ccccc12 [(Bis-phosphono-methyl)-((S)-1-naphthalen-1-yl-ethyl)-ammonium]
IC50 (Phosphotransferase): > 300 µM

O=P(O)(O)C(NC1CC1)P(=O)(O)O [(cyclopropylamino-phosphono-methyl)-phosphonic acid]
IC50 (Phosphotransferase): > 300 µM

CCCNC(P(=O)(O)O)P(=O)(O)O [propylaminomethylene-1,1-bisphosphonate]
IC50 (Phosphotransferase): > 300 µM

From BindingDB's records for doi:10.1021/jm0582625 (University of Illinois At Urbana-Champaign, 2006)
